Where “and” joins values, the source holds several entries; their conditions need not be identical. Equal values may be shown once.
System: U2OS
Assay: Multiplex assay against U2OS
Type: toxicity, cell-based
Conditions: human
How it was run: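 Live cells carried four stains from seeding: Hoechst33342, BioTracker Green Microtubule Cytoskeleton Dye, MitoTracker Red and Annexin V Alexa Fluor 680. They were imaged on a CQ1 microscope at 37°C and 5% CO2 after compound addition. Using CellPathfinder machine-learning gating, cells were split into Hoechst high-intensity objects or normal cells, normal cells into healthy, pyknosed or fragmented nuclei, and pyknosed cells into mitotic or apoptotic; tubulin, mitochondrial-mass and membrane-permeability phenotypes are per cents of healthy-nucleus cells.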

[1] = 12 h, 1 µM, compound concentration 1 uM
[2] = 12 h, 10 µM, compound concentration 10 uM
[3] = 24 h, 1 µM, compound concentration 1 uM
[4] = 24 h, 10 µM, compound concentration 10 uM
[5] = 48 h, 1 µM, compound concentration 1 uM
[6] = 48 h, 10 µM, compound concentration 10 uM

Cc1onc(-c2ccccc2Cl)c1C(=O)N(C)c1ccc(Cl)cc1
Population Apoptotic (%) [1]: 82% and 78%
Population Fragmented Nuclei (%) [1]: 26% and 10%
Population Healthy Nuclei (%) [1]: 67% and 79%
Population Hoechst High Intensity Objects (%) [1]: 0% and 1%
Population Membrane Permeable-Phenotype (%) [1]: 3% and 4%
Population Mitochondria Different-Phenotype (%) [1]: 2% and 1%
Population Mitotic Cells (%) [1]: 17% and 21%
Population Normal (%) [1]: 99% and 98%
Population Pyknosed Nuclei (%) [1]: 6% and 10%
Population Tubulin-Different-Phenotype (%) [1]: 1% and 3%
Total Cell Count [1]: 277 and 136
Population Apoptotic (%) [2]: 79% and 77%
Population Fragmented Nuclei (%) [2]: 28% and 24%
Population Healthy Nuclei (%) [2]: 58% and 56%
Population Hoechst High Intensity Objects (%) [2]: 4% and 0%
Population Membrane Permeable-Phenotype (%) [2]: 12% and 7%
Population Mitochondria Different-Phenotype (%) [2]: 5% and 6%
Population Mitotic Cells (%) [2]: 20% and 22%
Population Normal (%) [2]: 95% and 99%
Population Pyknosed Nuclei (%) [2]: 12% and 19%
Population Tubulin-Different-Phenotype (%) [2]: 5% and 4%
Total Cell Count [2]: 244 and 113
Population Apoptotic (%) [3]: 100% and 83%
Population Fragmented Nuclei (%) [3]: 23% and 11%
Population Healthy Nuclei (%) [3]: 70% and 81%
Population Hoechst High Intensity Objects (%) [3]: 0% and 1%
Population Membrane Permeable-Phenotype (%) [3]: 2% and 4%
Population Mitochondria Different-Phenotype (%) [3]: 2% and 5%
Population Mitotic Cells (%) [3]: 0% and 16%
Population Normal (%) [3]: 99% and 98%
Population Pyknosed Nuclei (%) [3]: 5% and 7%
Population Tubulin-Different-Phenotype (%) [3]: 0% and 2%
Total Cell Count [3]: 328 and 168
Population Apoptotic (%) [4]: 72% and 64%
Population Fragmented Nuclei (%) [4]: 26% and 20%
Population Healthy Nuclei (%) [4]: 62% and 66%
Population Hoechst High Intensity Objects (%) [4]: 3%
Population Membrane Permeable-Phenotype (%) [4]: 11% and 8%
Population Mitochondria Different-Phenotype (%) [4]: 6% and 7%
Population Mitotic Cells (%) [4]: 27% and 35%
Population Normal (%) [4]: 96%
Population Pyknosed Nuclei (%) [4]: 11% and 13%
Population Tubulin-Different-Phenotype (%) [4]: 4% and 7%
Total Cell Count [4]: 299 and 129
Population Apoptotic (%) [5]: 87% and 89%
Population Fragmented Nuclei (%) [5]: 16% and 12%
Population Healthy Nuclei (%) [5]: 75%
Population Hoechst High Intensity Objects (%) [5]: 2% and 1%
Population Membrane Permeable-Phenotype (%) [5]: 4% and 1%
Population Mitochondria Different-Phenotype (%) [5]: 3% and 2%
Population Mitotic Cells (%) [5]: 12% and 10%
Population Normal (%) [5]: 97% and 98%
Population Pyknosed Nuclei (%) [5]: 7% and 11%
Population Tubulin-Different-Phenotype (%) [5]: 2% and 1%
Total Cell Count [5]: 450 and 252
Population Apoptotic (%) [6]: 69% and 90%
Population Fragmented Nuclei (%) [6]: 22% and 23%
Population Healthy Nuclei (%) [6]: 67% and 65%
Population Hoechst High Intensity Objects (%) [6]: 3% and 2%
Population Membrane Permeable-Phenotype (%) [6]: 10% and 9%
Population Mitochondria Different-Phenotype (%) [6]: 5%
Population Mitotic Cells (%) [6]: 30% and 10%
Population Normal (%) [6]: 96% and 97%
Population Pyknosed Nuclei (%) [6]: 9% and 11%
Population Tubulin-Different-Phenotype (%) [6]: 4% and 3%
Total Cell Count [6]: 413 and 182

O=C(Nc1ccccc1Br)N[C@@H]1CCN(c2ccc(C(F)(F)F)cn2)C1 [SB-705498]
Population Apoptotic (%) [1]: 38.89% and 33.33%
Population Fragmented Nuclei (%) [1]: 1.94% and 6.43%
Population Healthy Nuclei (%) [1]: 84.95% and 83.04%
Population Hoechst High Intensity Objects (%) [1]: 0%
Population Membrane Permeable-Phenotype (%) [1]: 1.14% and 2.82%
Population Mitochondria Different-Phenotype (%) [1]: 0% and 3.52%
Population Mitotic Cells (%) [1]: 61.11% and 66.67%
Population Normal (%) [1]: 100%
Population Pyknosed Nuclei (%) [1]: 13.11% and 10.53%
Population Tubulin-Different-Phenotype (%) [1]: 0.86% and 0%
Total Cell Count [1]: 412 and 171
Population Apoptotic (%) [2]: 43.24% and 36.84%
Population Fragmented Nuclei (%) [2]: 0.5% and 3.7%
Population Healthy Nuclei (%) [2]: 90.35% and 82.22%
Population Hoechst High Intensity Objects (%) [2]: 0%
Population Membrane Permeable-Phenotype (%) [2]: 0.55% and 5.41%
Population Mitochondria Different-Phenotype (%) [2]: 0% and 21.62%
Population Mitotic Cells (%) [2]: 56.76% and 63.16%
Population Normal (%) [2]: 100%
Population Pyknosed Nuclei (%) [2]: 9.16% and 14.07%
Population Tubulin-Different-Phenotype (%) [2]: 1.64% and 3.6%
Total Cell Count [2]: 404 and 135
Population Apoptotic (%) [3]: 45.28% and 27.59%
Population Fragmented Nuclei (%) [3]: 2.03% and 4.69%
Population Healthy Nuclei (%) [3]: 88.17% and 81.69%
Population Hoechst High Intensity Objects (%) [3]: 0.18% and 0%
Population Membrane Permeable-Phenotype (%) [3]: 0.21% and 2.87%
Population Mitochondria Different-Phenotype (%) [3]: 0% and 10.34%
Population Mitotic Cells (%) [3]: 54.72% and 72.41%
Population Normal (%) [3]: 99.82% and 100%
Population Pyknosed Nuclei (%) [3]: 9.8% and 13.62%
Population Tubulin-Different-Phenotype (%) [3]: 0.84% and 0%
Total Cell Count [3]: 542 and 213
Population Apoptotic (%) [4]: 39.24% and 21.05%
Population Fragmented Nuclei (%) [4]: 0.86% and 1.8%
Population Healthy Nuclei (%) [4]: 85.49% and 86.83%
Population Hoechst High Intensity Objects (%) [4]: 0%
Population Membrane Permeable-Phenotype (%) [4]: 1.82% and 4.14%
Population Mitotic Cells (%) [4]: 60.76% and 78.95%
Population Normal (%) [4]: 100%
Population Pyknosed Nuclei (%) [4]: 13.64% and 11.38%
Population Tubulin-Different-Phenotype (%) [4]: 2.83% and 1.38%
Population Apoptotic (%) [5]: 41.75% and 51.28%
Population Fragmented Nuclei (%) [5]: 3.31% and 2.67%
Population Healthy Nuclei (%) [5]: 86.67% and 86.93%
Population Hoechst High Intensity Objects (%) [5]: 0%
Population Membrane Permeable-Phenotype (%) [5]: 0.9% and 2.76%
Population Mitochondria Different-Phenotype (%) [5]: 0% and 4.29%
Population Mitotic Cells (%) [5]: 58.25% and 48.72%
Population Normal (%) [5]: 100%
Population Pyknosed Nuclei (%) [5]: 10.02% and 10.4%
Population Tubulin-Different-Phenotype (%) [5]: 0.9% and 0.92%
Total Cell Count [5]: 1028 and 375
Population Apoptotic (%) [6]: 52.22% and 32.26%
Population Fragmented Nuclei (%) [6]: 1.85% and 1.83%
Population Healthy Nuclei (%) [6]: 89.37% and 86.81%
Population Hoechst High Intensity Objects (%) [6]: 0.1% and 0%
Population Membrane Permeable-Phenotype (%) [6]: 1.09% and 4.64%
Population Mitochondria Different-Phenotype (%) [6]: 0.22% and 8.02%
Population Mitotic Cells (%) [6]: 47.78% and 67.74%
Population Normal (%) [6]: 99.9% and 100%
Population Pyknosed Nuclei (%) [6]: 8.78% and 11.36%
Population Tubulin-Different-Phenotype (%) [6]: 2.07% and 1.27%

From ChEMBL document CHEMBL5724801, “EUbOPEN Chemogenomics Library - Multiplex” (2024)
